Calls of active or inactive are those of the source. No cut-off for these calls is given here.
Tests used:
A498 [1] = assay: Antiproliferative activity against human A498 cells assessed as reduction in cell viability incubated for 72 hrs by MTT assay; format: functional, cell-based; settings: A498, 72 h
Summary of the method: (§1)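 MTT read-out. Cells seeded at 1,000-2,200/well, grown 12 hr at 37 °C before compound, then exposed 72 hr. MTT for 4 hr, formazan dissolved in DMSO, A490 read. Untreated cells = 100% proliferation. IC50 quantitated; mean ± SD, n = 3.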

OS-RC-2 [2] = assay: Antiproliferative activity against human OS-RC2 cells assessed as reduction in cell viability at 30 uM incubated for 72 hrs by MTT assay relative to control; format: functional; settings: OS-RC-2, 72 h
Summary of the method: (§2)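 MTT read-out. Cells seeded at 1,000-2,200/well, grown 12 hr at 37 °C, then compound added for 72 hr. MTT for 4 hr, formazan dissolved in DMSO, absorbance at 490 nm. Untreated-cell OD taken as 100% proliferation; inhibition reported at 30 μM.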

OS-RC-2 [3] = assay: Antiproliferative activity against human OS-RC2 cells assessed as reduction in cell viability incubated for 72 hrs by MTT assay; format: functional, cell-based; settings: OS-RC-2, 72 h; summary of the method: as §1
A498 [4] = assay: Antiproliferative activity against human A498 cells assessed as reduction in cell viability at 30 uM incubated for 72 hrs by MTT assay relative to control; format: functional; settings: A498, 72 h; summary of the method: as §2
[5] = target: Speckle-type POZ protein (Homo sapiens) (UniProt O43791); assay: Binding affinity to recombinant N-terminal GST/His-tagged MATH binding domain SPOP (unknown origin) expressed in Escherichia coli BL21 (DE3) assessed as change in melting temperature at 20 fold compound incubated for 15 mins by nano differential scanning fluorimetry (reference value: -3.8 degreeC)
[6] = target: Speckle-type POZ protein (Homo sapiens) (UniProt O43791); assay: Binding affinity to recombinant N-terminal GST/His-tagged MATH binding domain SPOP (unknown origin) expressed in Escherichia coli BL21 (DE3) assessed as change in melting temperature at 10 fold compound incubated for 15 mins by nano differential scanning fluorimetry (reference value: -1.7 degreeC)
[7] = target: Speckle-type POZ protein (Homo sapiens) (UniProt O43791); assay: Inhibition of SPOP signalling in human OS-RC2 cells assessed as accumulation of PTEN at 5 to 15 uM incubated for 12 hrs by Western blot analysis; format: cell-based
[8] = target: Speckle-type POZ protein (Homo sapiens) (UniProt O43791); assay: Binding affinity to recombinant N-terminal GST/His-tagged SPOP (unknown origin) MATH binding domain expressed in Escherichia coli BL21 (DE3) assessed as change in melting temperature at 5 fold compound by SYPRO Orange dye based differential scanning fluorimetry (reference value: -1.7 degreeC)
A498 [9] = assay: Inhibition of colony formation in human A498 cells at 1 to 5 uM incubated for 12 days by crystal violet dye based assay; format: functional, cell-based
Summary of the method: (§3)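 Cells seeded at 1,000/well, grown 12 days at 37 °C, 5% CO2, medium renewed every 3 days. Fixed with 10% acetic acid/10% methanol for 15 min, stained with 1% crystal violet for 10 min.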

[10] = Solubility of compound in cell culture medium in presence of 0.2 % DMSO; format: physicochemical
Summary of the method: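 Solubility determined in cell culture medium containing 0.2% DMSO.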

OS-RC-2 [11] = assay: Inhibition of colony formation in human OS-RC2 cells at 1 to 5 uM incubated for 12 days by crystal violet dye based assay; format: functional, cell-based; summary of the method: as §3
[12] = target: Speckle-type POZ protein (Homo sapiens) (UniProt O43791); assay: Binding affinity to recombinant N-terminal GST/His-tagged SPOP (unknown origin) MATH binding domain expressed in Escherichia coli BL21 (DE3) assessed as change in melting temperature at 10 fold compound by SYPRO Orange dye based differential scanning fluorimetry (reference value: -1.7 degreeC)
[13] = target: Speckle-type POZ protein (Homo sapiens) (UniProt O43791); assay: Binding affinity to recombinant N-terminal GST/His-tagged SPOP (unknown origin) MATH binding domain expressed in Escherichia coli BL21 (DE3) assessed as change in melting temperature at 1 fold compound by SYPRO Orange dye based differential scanning fluorimetry (reference value: -1.7 degreeC)

Sequence of Speckle-type POZ protein (Homo sapiens) (O43791 whole entry, the tested form may be a part): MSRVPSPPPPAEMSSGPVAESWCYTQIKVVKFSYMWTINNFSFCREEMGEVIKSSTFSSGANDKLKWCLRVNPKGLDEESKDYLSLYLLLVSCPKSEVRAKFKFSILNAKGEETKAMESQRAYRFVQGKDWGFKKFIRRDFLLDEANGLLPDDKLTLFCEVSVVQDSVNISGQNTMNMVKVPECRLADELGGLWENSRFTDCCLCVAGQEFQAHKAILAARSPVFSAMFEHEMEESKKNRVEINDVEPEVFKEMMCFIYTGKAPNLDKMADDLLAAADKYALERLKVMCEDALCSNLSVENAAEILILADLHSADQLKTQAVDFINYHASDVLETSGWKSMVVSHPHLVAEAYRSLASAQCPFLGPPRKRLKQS

SMILES	IC50 (A498 [1]) [µM]	inhibition at 30 µM (OS-RC-2 [2]) [%]	IC50 (OS-RC-2 [3]) [µM]	inhibition at 30 µM (A498 [4]) [%]	ΔTm [5] [°C]	ΔTm [6] [°C]	inhibition [7]	ΔTm [8] [°C]	inhibition (A498 [9])	solubility [10] [µM]	inhibition (OS-RC-2 [11])	ΔTm [12] [°C]	ΔTm [13] [°C]
Cc1cccn2c(=O)c3cc(C(=O)NCCCN4CCOCC4)c(=N)n(CCCc4ccccc4)c3nc12	2.6	91	5.1	90									
Cc1cccn2c(=O)c3cc(C(=O)NC4CCCCC4)c(=N)n(CCc4cccs4)c3nc12	6.3	90	5.9	90	2.7	2.7	Active						
Cc1cccn2c(=O)c3cc(C(=O)NCCCN4CCOCC4)c(=N)n(CCc4cccc(F)c4)c3nc12	2.4	92	4.6	89	5.3	3.7	Active	4					
Cc1cccn2c(=O)c3cc(C(=O)NCCCN4CCOCC4)c(=N)n(CCc4cccs4)c3nc12	2.6	82	7.6	90	5.1	3.2	Active						
COc1ccc(CCn2c(=N)c(C(=O)NCCCN3CCOCC3)cc3c(=O)n4cccc(C)c4nc32)cc1	2.8	88	6.5	90	3.6	2.5		2.7					
Cc1cccn2c(=O)c3cc(C(=O)NCCCN4CCOCC4)c(=N)n(CCc4ccc(F)cc4)c3nc12	3.1	88	6.6	90	2.9	2.5		2					
Cc1cccn2c(=O)c3cc(C(=O)NCCCN4CCOCC4)c(=N)n(CCc4ccc(Cl)cc4)c3nc12	2.3	97	4	90	3.5	2.4							
Cc1cccn2c(=O)c3cc(C(=O)NCCCN4CCOCC4)c(=N)n(CCc4ccccc4)c3nc12	2.7	90	5.8	88	4	2.8		3	Active	30 to 45	Active		
CCCn1c(=N)c(C(=O)NCCCN2CCOCC2)cc2c(=O)n3cccc(C)c3nc21	6.4	66	5.2	57									
Cc1cccn2c(=O)c3cc(C(=O)NCCc4ccccc4)c(=N)n(CCc4cccs4)c3nc12	5	52	24.2	85	3.7	3.5							
COc1ccc(CCNC(=O)c2cc3c(=O)n4cccc(C)c4nc3n(CCc3cccs3)c2=N)cc1	2.8	75	4.2	87			Active		Active	2.5 to 5	Active		
CCN(CC)CCn1c(=N)c(C(=O)NCCCN2CCOCC2)cc2c(=O)n3cccc(C)c3nc21	3.5	89	3.9	86									
Cc1ccc(CCn2c(=N)c(C(=O)NCCCN3CCOCC3)cc3c(=O)n4cccc(C)c4nc32)cc1	2.1	94	5.7	91	2.1	1.8		2					
Cc1cccn2c(=O)c3cc(C(=O)NCc4cccnc4)c(=N)n(CCCN4CCOCC4)c3nc12	> 50		> 50		0.2	0		0.3				0.3	0
Cc1cccn2c(=O)c3cc(C(=O)NCCCN4CCOCC4)c(=N)n(CCc4ccc(Br)cc4)c3nc12	3	96	5	89	3.5	2.3		1.3	Active	5 to 10	Active		

— ChEMBL document CHEMBL4402603, “Structure-Activity Relationship of SPOP Inhibitors against Kidney Cancer” (J Med Chem, 2020)
